Data: publication PMC7293934 (Neuropharmacology, 2020)
Values joined by “and” are separate entries in the source; they are usually repeats but may differ in a detail not shown here. Identical values can stand only once. “Also recorded” adds a separate entry of the source. Like-named read-outs stand apart in the source and are kept apart here.

Experiments:
hippocampal interneurons = conditions: ref Perszyk et al., 2016; cited from earlier work
recombinant GluN1/2A/2C = conditions: ref Bhattacharya et al., 2018; cited from earlier work
[1] = test system: hippocampal CA1 pyramidal neurons; conditions: ref Perszyk et al., 2016; cited from earlier work
GluN1/2D [2] = molecular target: T1, GluN1/2D (Rattus norvegicus, UniProt P35439+Q62645); format: cell-based; conditions: for Increase in glutamate potency / Increase in glycine potency: 10 μM modulator; for Increase in glutamate potency: 50 μM glycine; for Increase in glycine potency: 100 μM glutamate; for Increase in potencies of co-agonists glutamate and glycine: summary statement
T1 sequence (Q62645 28-1323, other chains not shown): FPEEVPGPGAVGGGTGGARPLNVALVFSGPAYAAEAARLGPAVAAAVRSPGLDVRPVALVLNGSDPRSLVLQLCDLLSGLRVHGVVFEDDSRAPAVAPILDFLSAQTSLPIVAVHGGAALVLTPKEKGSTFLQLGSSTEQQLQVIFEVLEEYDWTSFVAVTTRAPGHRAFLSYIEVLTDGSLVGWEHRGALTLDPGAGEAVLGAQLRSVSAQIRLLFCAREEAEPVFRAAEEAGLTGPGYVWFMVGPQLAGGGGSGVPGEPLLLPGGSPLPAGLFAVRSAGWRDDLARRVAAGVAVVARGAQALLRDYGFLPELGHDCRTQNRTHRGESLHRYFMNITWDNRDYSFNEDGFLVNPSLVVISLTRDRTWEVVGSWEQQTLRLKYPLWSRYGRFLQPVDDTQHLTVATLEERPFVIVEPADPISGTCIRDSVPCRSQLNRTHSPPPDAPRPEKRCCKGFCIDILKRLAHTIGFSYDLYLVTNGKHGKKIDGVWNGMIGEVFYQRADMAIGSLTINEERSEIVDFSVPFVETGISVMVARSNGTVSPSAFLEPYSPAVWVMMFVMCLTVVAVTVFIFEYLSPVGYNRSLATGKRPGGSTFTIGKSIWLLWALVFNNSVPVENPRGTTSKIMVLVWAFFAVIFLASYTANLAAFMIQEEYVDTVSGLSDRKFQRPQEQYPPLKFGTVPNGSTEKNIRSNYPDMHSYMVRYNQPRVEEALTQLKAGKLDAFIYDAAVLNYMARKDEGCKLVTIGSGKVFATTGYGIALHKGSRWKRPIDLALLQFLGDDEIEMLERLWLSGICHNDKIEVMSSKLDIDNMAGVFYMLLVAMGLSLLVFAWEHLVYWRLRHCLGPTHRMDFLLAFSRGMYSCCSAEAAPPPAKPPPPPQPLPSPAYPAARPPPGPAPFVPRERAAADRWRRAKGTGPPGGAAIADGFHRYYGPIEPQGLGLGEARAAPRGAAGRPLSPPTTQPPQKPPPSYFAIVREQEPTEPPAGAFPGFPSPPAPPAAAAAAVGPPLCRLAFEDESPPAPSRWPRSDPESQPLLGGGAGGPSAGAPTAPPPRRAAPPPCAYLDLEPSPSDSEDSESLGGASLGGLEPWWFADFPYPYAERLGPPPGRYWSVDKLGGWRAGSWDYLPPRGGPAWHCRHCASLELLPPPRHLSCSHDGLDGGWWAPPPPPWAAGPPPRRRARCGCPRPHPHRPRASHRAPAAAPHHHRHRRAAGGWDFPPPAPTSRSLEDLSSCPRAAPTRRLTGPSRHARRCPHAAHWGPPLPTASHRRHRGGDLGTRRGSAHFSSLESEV

[3] = test system: NMDA receptor-mediated responses of STN neurons; conditions: ref Swanger et al., 2015; cited from earlier work
[4] = test system: native NMDA receptors expressed by STN neurons; format: cell-based, mouse; conditions: APV 400 μM superfusion
[5] = test system: native NMDA receptors expressed by hippocampal CA1 pyramidal neurons; format: cell-based, mouse
In short: (§1)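 Transverse 300 μm ventral hippocampal slices were cut from P12–18 C57BL/6J mice. Recording was at 32°C in aCSF with 0.2 mM Mg2+, 20 μM DNQX and 10 μM gabazine, using a Cs-based internal. Visually identified CA1 stratum radiatum/lacunosum moleculare interneurons or CA1 pyramidal neurons were held at +40 mV, with Schaffer collateral stimulation every 30–60 s. Sequence was baseline 5–10 min, 10 μM test compound 10–15 min, then 400 μM DL-APV.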

[6] = test system: native NMDA receptors expressed by hippocampal interneurons; format: cell-based, mouse
In short: as §1

[7] = test system: native NMDA receptors expressed by STN neurons; format: cell-based, mouse
In short: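 Sagittal 300 μm slices containing STN were cut from P12–18 C57BL/6J mice of either sex. Recording was at 32°C in aCSF with 0.2 mM Mg2+, 20 μM DNQX and 10 μM gabazine, using a Cs-based internal with QX-314, at −40 mV. Internal capsule stimulation was given every 30–60 s during 5–10 min baseline, then 10–15 min vehicle (0.01% DMSO) or 10 μM test compound, then 400 μM DL-APV. Charge transfer was taken as EPSC area.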

GluN1/2A [8] = conditions: read-out: glycine EC50; in the absence of PTC-174; ref Yi et al. 2016; cited from earlier work
GluN1/2C [9] = molecular target: T2, GluN1/2C (Rattus norvegicus, UniProt P35439+Q00961); format: cell-based
T2 sequence (Q00961 20-1237, other chains not shown): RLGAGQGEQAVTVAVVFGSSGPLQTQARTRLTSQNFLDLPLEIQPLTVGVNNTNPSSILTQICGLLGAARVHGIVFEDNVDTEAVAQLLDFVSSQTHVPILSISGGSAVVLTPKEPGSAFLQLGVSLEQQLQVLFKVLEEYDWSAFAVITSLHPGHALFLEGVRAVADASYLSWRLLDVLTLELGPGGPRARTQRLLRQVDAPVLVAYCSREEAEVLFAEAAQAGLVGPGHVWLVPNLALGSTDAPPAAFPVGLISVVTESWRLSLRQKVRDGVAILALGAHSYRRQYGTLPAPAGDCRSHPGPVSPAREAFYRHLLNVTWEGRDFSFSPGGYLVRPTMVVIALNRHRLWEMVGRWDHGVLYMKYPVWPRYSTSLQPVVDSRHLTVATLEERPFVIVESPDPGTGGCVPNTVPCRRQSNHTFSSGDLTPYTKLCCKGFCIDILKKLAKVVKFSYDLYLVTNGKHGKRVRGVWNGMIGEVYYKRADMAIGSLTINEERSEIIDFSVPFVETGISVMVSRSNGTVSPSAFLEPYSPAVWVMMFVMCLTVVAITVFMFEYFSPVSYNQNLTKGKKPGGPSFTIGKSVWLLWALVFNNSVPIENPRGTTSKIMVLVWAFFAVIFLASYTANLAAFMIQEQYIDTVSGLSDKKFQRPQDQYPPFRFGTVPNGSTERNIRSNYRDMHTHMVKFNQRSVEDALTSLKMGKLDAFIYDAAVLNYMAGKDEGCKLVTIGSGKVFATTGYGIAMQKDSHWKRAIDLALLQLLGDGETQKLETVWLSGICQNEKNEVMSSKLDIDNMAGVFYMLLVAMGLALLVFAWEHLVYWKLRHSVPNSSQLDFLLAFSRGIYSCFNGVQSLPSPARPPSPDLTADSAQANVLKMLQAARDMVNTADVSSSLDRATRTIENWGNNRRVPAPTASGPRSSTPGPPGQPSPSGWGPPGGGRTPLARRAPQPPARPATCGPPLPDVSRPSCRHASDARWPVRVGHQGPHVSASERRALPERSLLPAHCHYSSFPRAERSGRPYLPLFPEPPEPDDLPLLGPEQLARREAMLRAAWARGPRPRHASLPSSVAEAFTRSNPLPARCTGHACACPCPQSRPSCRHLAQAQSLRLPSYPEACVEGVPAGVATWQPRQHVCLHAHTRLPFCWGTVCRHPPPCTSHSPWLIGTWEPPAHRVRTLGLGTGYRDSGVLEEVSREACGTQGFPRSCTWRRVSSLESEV

AMPA (GluA1–4) receptors = experiment: Two-electrode voltage-clamp electrophysiology, selectivity over AMPA receptors; format: cell-based; conditions: 10 μM PTC-174; activated by 30 μM kainate
In short: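 GluA1–4 AMPA receptors were expressed from cRNA in Xenopus oocytes. Two-electrode voltage clamp was at −40 mV and 21–23°C in Ba2+-containing solution, pH 7.4. Currents were evoked by 30 μM kainate with and without 10 μM test compound (DMSO <0.1%). Responses were normalized to control without test compound, from 5–8 oocytes.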

GluN1/2A [10] = molecular target: GluN1/2A (Rattus norvegicus, UniProt P35439+Q00959); format: cell-based
GluN1/2A (Rattus norvegicus, UniProt P35439+Q00959), sequence (Q00959 23-1464, other chains not shown): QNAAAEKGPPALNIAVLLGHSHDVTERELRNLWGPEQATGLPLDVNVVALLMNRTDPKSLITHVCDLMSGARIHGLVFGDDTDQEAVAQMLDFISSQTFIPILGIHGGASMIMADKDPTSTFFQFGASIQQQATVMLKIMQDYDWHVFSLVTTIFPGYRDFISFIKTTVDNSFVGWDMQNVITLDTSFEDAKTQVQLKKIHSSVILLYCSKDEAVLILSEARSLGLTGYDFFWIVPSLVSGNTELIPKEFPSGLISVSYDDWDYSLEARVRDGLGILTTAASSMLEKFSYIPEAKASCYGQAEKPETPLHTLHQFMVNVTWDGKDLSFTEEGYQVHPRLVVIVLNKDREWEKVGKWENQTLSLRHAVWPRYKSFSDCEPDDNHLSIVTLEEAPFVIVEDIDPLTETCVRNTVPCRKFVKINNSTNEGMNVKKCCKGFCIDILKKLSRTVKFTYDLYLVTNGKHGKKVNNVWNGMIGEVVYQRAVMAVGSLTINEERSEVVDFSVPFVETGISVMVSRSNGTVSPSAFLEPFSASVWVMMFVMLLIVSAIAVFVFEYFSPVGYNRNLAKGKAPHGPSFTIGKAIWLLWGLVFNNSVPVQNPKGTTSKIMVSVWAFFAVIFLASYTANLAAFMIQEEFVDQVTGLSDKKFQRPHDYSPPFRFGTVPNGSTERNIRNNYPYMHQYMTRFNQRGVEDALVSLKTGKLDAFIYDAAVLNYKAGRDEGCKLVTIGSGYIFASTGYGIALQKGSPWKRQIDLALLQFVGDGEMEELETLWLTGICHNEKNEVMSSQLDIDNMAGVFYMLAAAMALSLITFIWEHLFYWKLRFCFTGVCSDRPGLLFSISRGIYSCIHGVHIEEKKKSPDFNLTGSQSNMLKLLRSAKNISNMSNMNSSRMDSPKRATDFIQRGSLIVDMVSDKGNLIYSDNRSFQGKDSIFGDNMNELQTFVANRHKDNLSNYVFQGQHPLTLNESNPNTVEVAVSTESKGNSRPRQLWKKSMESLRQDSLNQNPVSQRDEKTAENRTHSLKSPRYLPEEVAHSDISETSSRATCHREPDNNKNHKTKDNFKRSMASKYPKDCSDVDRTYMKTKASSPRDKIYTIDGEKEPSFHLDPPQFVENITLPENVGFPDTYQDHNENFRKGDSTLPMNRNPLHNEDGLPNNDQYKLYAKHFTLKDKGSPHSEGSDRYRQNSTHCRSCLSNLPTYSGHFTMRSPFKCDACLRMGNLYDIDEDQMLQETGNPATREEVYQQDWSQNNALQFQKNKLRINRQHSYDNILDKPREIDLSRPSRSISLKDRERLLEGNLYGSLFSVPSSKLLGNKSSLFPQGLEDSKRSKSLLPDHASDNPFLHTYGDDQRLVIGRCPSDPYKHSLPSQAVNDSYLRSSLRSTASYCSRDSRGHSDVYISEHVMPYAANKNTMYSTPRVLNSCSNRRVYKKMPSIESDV
In short: (§2)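 Rat GluN1 with GluN2A or GluN2B was expressed from cRNA in Xenopus oocytes. Oocytes were used 2–4 days later and preinjected with 50 mM BAPTA 10–30 min before recording. Two-electrode voltage clamp was at −40 mV and 21–23°C in Ba2+-containing solution, pH 7.4. […] Responses as % of agonist alone were Hill-fitted for EC50, nH and maximal modulation. At least 4 oocytes from ≥2 frogs were used.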

[11] = molecular target: GluN1/2AC1/2BC2 (triheteromeric GluN1/2A/2B) (Rattus norvegicus, UniProt P35439+Q00959+Q00960); format: cell-based
[12] = test system: kainate (GluK1–2) receptors; format: cell-based; conditions: 10 μM PTC-174; activated by 100 μM glutamate; concanavalin A pre-incubation
In short: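 Oocytes expressing GluK1 or GluK2 were incubated 10 min in 1 mg/ml concanavalin A in recording solution. They were then clamped at −40 mV at 21–23°C in Ba2+-containing solution, pH 7.4. […] Responses were normalized to control without test compound, from 5–8 oocytes.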

GluN1/2D [13] = molecular target: T1, GluN1/2D; experiment: Fast-application whole-cell patch-clamp electrophysiology, HEK293 cells; format: cell-based; conditions: 10 μM glycine
In short: (§3)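 HEK293 cells on poly-D-lysine coverslips in DMEM with 10% dialyzed FBS were calcium-phosphate transfected with GFP, GluN1 and GluN2 cDNAs (1:1:1), with 200 μM D,L-APV and 200 μM 7-chlorokynurenic acid in the medium. About 24 h later, whole-cell recordings were made at 20°C and −60 mV on lifted cells using piezo-driven theta-glass exchange. Cells were accepted at <1000 pA and <10 MΩ series resistance.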

GluN1/2CC1/2CC2-NK = GluN1/2CC1/2CC2-NK (Rattus norvegicus, UniProt P35439+Q00961, N612K); format: cell-based; conditions: for EC50: EC50, 100 μM glutamate + 50 μM glycine; for nH: Hill slope
GluN1/2CC1/2CC2-NK, sequence (Q00961 20-836 N612K, other chains not shown): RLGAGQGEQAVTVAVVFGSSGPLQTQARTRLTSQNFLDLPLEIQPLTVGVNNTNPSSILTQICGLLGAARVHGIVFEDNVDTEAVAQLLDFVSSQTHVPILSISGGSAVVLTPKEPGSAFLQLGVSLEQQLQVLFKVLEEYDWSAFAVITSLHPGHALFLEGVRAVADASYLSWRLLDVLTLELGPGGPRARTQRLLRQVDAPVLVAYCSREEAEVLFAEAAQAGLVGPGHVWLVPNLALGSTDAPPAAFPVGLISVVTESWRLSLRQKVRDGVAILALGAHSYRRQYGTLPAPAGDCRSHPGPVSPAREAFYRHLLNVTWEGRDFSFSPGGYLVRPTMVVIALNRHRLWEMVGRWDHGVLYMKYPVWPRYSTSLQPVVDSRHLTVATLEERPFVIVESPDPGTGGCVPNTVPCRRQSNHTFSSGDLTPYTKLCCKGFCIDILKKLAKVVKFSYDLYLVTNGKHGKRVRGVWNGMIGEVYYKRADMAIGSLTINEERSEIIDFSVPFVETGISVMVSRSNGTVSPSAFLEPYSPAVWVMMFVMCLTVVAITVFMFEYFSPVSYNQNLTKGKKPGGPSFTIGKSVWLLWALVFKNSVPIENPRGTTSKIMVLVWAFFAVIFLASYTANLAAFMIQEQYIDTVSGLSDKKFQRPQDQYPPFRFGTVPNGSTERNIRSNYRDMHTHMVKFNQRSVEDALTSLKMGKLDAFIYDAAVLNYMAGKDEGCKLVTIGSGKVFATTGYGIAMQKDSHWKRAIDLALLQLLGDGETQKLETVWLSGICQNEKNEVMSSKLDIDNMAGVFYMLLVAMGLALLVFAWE

[14] = CNS exposure after systemic administration; format: in vivo; conditions: no data shown
[15] = molecular target: GluN1/2AC1/2CC2-NK (triheteromeric GluN1/2A/2C) (Rattus norvegicus, UniProt P35439+Q00959+Q00961, N612K); format: cell-based; conditions: Hill slope; in the presence of 1 mM Mg2+
GluN1/2B = GluN1/2B (Rattus norvegicus, UniProt P35439+Q00960); format: cell-based
In short: as §2

[16] = molecular target: GluN1/2BC1/2DC2 (triheteromeric GluN1/2B/2D) (Rattus norvegicus, UniProt P35439+Q00960+Q62645); format: cell-based; conditions: Hill slope of PTC-174 concentration-response
GluN1/2C [17] = molecular target: T2, GluN1/2C; experiment: Fast-application whole-cell patch-clamp electrophysiology, HEK293 cells; format: cell-based; conditions: 10 μM PTC-174 continuous; 3–5 ms 1 mM glutamate; 10 μM glycine
In short: as §3

[18] = control (no modulator), continuous 50 μM glycine
[19] = 10 μM PTC-174, 10 μM glutamate + 1 μM glycine
[20] = Hill slope of PTC-174 concentration-response
[21] = 100 μM glutamate + 50 μM glycine
[22] = relative to the response activated by glutamate + glycine + PTC-174

COc1ccc(OCC2c3cc(OC)c(OC)cc3CCN2C(=O)c2cccc(Cl)c2)cc1 (single isomer, unassigned; (+)) [(+)-CIQ, (3-Chlorophenyl){6,7-dimethoxy-1-[(4-methoxyphenoxy)methyl]-3,4-dihydro-2(1H)-isoquinolinyl}methanone]
Effect on EPSC decay time (hippocampal interneurons): did not affect the EPSC decay time | Efficacy relative to GluN1/2C (recombinant GluN1/2A/2C): nearly as efficacious at recombinant GluN1/2A/2C as at GluN1/2C | Effect on NMDA receptor-mediated EPSCs [1]: no effect on NMDA receptor-mediated EPSCs | Increase in glutamate potency (GluN1/2D [2]): no effect on glutamate potency | Increase in glycine potency (GluN1/2D [2]): no significant effect on glycine potency | Increase in potencies of co-agonists glutamate and glycine (GluN1/2D [2]): no effect on agonist potencies | Effect on NMDA receptor-mediated responses of STN neurons [3]: potentiate

NC(CCCP(=O)(O)O)C(=O)O (stereo not drawn) [APV, 2-Amino-5-phosphonovalerate, reference compound]
Effect on NMDA-evoked current [4]: eliminated; also recorded: completely blocked the response to NMDA | Effect on NMDA receptor-mediated EPSCs ([5]; APV 400 μM superfusion): completely blocked the NMDA receptor-mediated EPSCs | Effect on NMDA receptor-mediated EPSCs ([6]; APV 400 μM superfusion): completely blocked the NMDA receptor-mediated EPSCs | Effect on NMDA receptor-mediated EPSCs ([7]; APV 400 μM superfusion): completely blocked the NMDA receptor-mediated EPSCs

NCC(=O)O [glycine]
EC50 (GluN1/2A [8]): 1100 nM

N[C@@H](CCC(=O)O)C(=O)O [glutamate, reference compound]
nH (glutamate) (GluN1/2C [9]; [18]): 1.3 | nH (glutamate) (GluN1/2D [2]; [18]): 1.7 and 1.5

CC(C)(C)c1ccc(-c2nc3n(c(=O)c2C#N)CCCS3)cn1 [PTC-174, 8-(6-(tert-butyl)pyridin-3-yl)-6-oxo-3,4-dihydro-2H,6H-pyrimido[2,1-b][1,3]thiazine-7-carbonitrile]
Effect on current responses (AMPA (GluA1–4) receptors): did not affect current responses | Potentiation of responses at low glycine (GluN1/2A [10]; [19]): 1.6 fold | Maximal modulation (% control) (GluN1/2A [10]; 100 μM glutamate + 50 μM glycine, control = response without PTC-174, inhibition): 39 ± 4 % control | nH (GluN1/2A [10]; [20]): −1.1 | Effect on current responses (in words) (GluN1/2A [10]; maximal glutamate plus glycine): concentration-dependent partial inhibition; also recorded: partial antagonist | EC50 [11]: 19.7 ± 1.5 µM | nH [11, 20]: −1.0 | Effect on current responses (in words) ([11]; maximal glutamate plus glycine): partial inhibition; also recorded: partial antagonist | Effect on current responses [12]: did not affect current responses | Potentiation of responses at low glycine (GluN1/2C [9]; [19]): ~ 10 fold | Increase in glycine potency (GluN1/2C [9]; 10 μM modulator, 100 μM glutamate): 4.7 fold | Maximal modulation (% control) (GluN1/2C [9]; [21]): 1095 ± 29 % control | nH (GluN1/2C [9]; [20]): 1.2 | Maximal potentiation of current responses (GluN1/2C [9]; maximal glutamate plus glycine): > 10 fold | Current response to glutamate only + PTC-174 (GluN1/2C [9]; [22]): 1.5% ± 0.1 | Current response to glycine only + PTC-174 (GluN1/2C [9]; [22]): 4.0% ± 0.9 | Increase in potencies of co-agonists glutamate and glycine (GluN1/2C [9]; summary statement): 2- to 5 fold | Potentiation of responses at low glycine (GluN1/2D [2]; [19]): ~ 10 fold | Increase in glutamate potency (GluN1/2D [2]): 2.5 fold | Increase in glycine potency (GluN1/2D [2]): 4.8 fold | Maximal modulation (% control) (GluN1/2D [2]; [21]): 1265 ± 67 % control | nH (GluN1/2D [2]; [20]): 1.2 | Maximal potentiation of current responses (GluN1/2D [2]; maximal glutamate plus glycine): > 10 fold and 13 fold | Increase in potencies of co-agonists glutamate and glycine (GluN1/2D [2]): 2- to 5 fold | τfast ([5]; 10 μM PTC-174, +40 mV, baseline 56.0 ± 3.3): 64.3 ± 9.3 ms | τw (weighted EPSC decay time constant) ([5]; 10 μM PTC-174, +40 mV, baseline 150.1 ± 10.0): 187.3 ± 20.0 ms | τslow ([5]; 10 μM PTC-174, +40 mV, baseline 382.5 ± 38.8): 416.1 ± 36.9 ms | τfast ([6]; 10 μM PTC-174, +40 mV, baseline 113.7 ± 27.2): 147.3 ± 46.5 ms | Peak amplitude ([6]; 10 μM PTC-174, +40 mV, baseline 132.6 ± 20.1): 157 ± 23 pA and 156.6 ± 23.3 pA | τw (weighted EPSC decay time constant) ([6]; 10 μM PTC-174, +40 mV, baseline 191.6 ± 6.6): 292.0 ± 41.8 ms | τslow ([6]; 10 μM PTC-174, +40 mV, baseline 321.4 ± 36.0): 522.4 ± 154.9 ms | Charge transfer ([7]; 10 μM PTC-174, −40 mV, baseline 12.9 ± 1.4): 15.9 ± 2.4 pA·S | τfast ([7]; 10 μM PTC-174, −40 mV, baseline 49.6 ± 5.5): 69.3 ± 10.1 ms | τw (weighted EPSC decay time constant) ([7]; 10 μM PTC-174, −40 mV, baseline 111.0 ± 7.1): 166.7 ± 21.3 ms and 166.7 ± 2.1 ms | τslow ([7]; 10 μM PTC-174, −40 mV, baseline 226.2 ± 21.8): 397.7 ± 131.5 ms | Enhancement of peak responses (GluN1/2D [13]; 10 μM PTC-174 continuous, 3–5 ms 1 mM glutamate): 5.3 fold | Potentiation of response to 2 second glutamate application (GluN1/2D [13]; 10 μM PTC-174 present before and during 1 mM glutamate exposure): 6.3 fold | EC50 (GluN1/2CC1/2CC2-NK; in the presence of 1 mM Mg2+): 4.5 ± 0.2 µM | EC50 (GluN1/2CC1/2CC2-NK; without Mg2+): 5 ± 0.5 µM | nH (GluN1/2CC1/2CC2-NK; in the presence of 1 mM Mg2+): 1.2 | nH (GluN1/2CC1/2CC2-NK; without Mg2+): 1.4 | CNS exposure [14]: readily achieves CNS exposure after systemic administration | nH [15]: 1.2 | Potentiation of responses at low glycine (GluN1/2B; [19]): 1.8 fold | Maximal modulation (% control) (GluN1/2B; [21]): 180 ± 4 % control | nH (GluN1/2B; [20]): 1.3 | Maximal potentiation of current responses (GluN1/2B; maximal glutamate plus glycine): 1.8 fold | nH [16]: 1.0 | Enhancement of peak responses (GluN1/2C [17]): 3.7 fold
